# Hits are enriched below; roughly 1.9% of the tested compounds scored in any of these assays.
# NPY-Y1 antag – NPY-Y1 receptor antagonists, primary screen, cell-based; HEK293-CNG Y1 cells, membrane potential fluorescence; NPY at EC95, then isoproterenol; inhibition, % at 3.6 µM; hit rate 1% among 200,000; Neuropeptide Y receptor type 1 (Homo sapiens), P25929;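 active = inhibition above the campaign mean inhibition of all tested compounds plus 3 SD, cut at about 20% in these data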;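 note: 0% = DMSO wells given NPY plus isoproterenol and 100% = isoproterenol alone without NPY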
#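 Material: HEK293 cells with Y1 receptor plus CNG channel; times: compound incubation 1 h at room temperature, readout 45 min post-stimulation; signal: fluorescence, membrane potential probe; read-out basis: fluorescence ratio normalized to % inhibition between controls; benchmarks: full-block control isoproterenol-only wells, zero-block control NPY plus isoproterenol wells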
# NPY-Y2 antag – NPY-Y2 receptor antagonists, primary screen, cell-based; AID 793, 2007; NPY-Y2 expressing cells, antagonist mode; hit rate 0.99% among 140,000; Neuropeptide Y receptor type 2 (Homo sapiens), P49146; inhibition, % at 2.7 µM; in the data active = inhibition above about 17%;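 note: 0% = vehicle with agonist challenge and 100% = reference antagonist with challenge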
# Target sequence (P49146 whole entry, looked up): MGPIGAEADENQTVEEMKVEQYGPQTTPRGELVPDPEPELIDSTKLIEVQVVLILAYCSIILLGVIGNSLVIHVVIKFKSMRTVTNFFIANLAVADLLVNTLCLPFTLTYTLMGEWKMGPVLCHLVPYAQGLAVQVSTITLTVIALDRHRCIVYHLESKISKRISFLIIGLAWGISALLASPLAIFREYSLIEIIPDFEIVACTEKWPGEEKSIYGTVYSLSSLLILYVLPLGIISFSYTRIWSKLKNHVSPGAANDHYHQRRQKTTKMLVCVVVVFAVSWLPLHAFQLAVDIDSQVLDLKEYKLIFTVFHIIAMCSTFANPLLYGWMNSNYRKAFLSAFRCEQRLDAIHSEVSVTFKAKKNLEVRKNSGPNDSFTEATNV
# NPY1 pot ag – NPY-Y1 receptor potentiators or agonists, primary screen, cell-based; Neuropeptide Y receptor type 1 (Homo sapiens), P25929; NPY-Y1 expressing cells, potentiator/agonist activation; activation, % at 3.6 µM; hit rate 0.37% among 220,000; AID 1304, 2008; in the data active = activation above about 33%, passing the limit was not always enough;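 note: cells stimulated with NPY at EC10 then isoproterenol at EC100; 0% = low agonist plus stimulus and 100% = saturating agonist plus stimulus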
# NPY-Y2 PAM-ag – NPY-Y2 potentiators or agonists, primary screen, cell-based; activation, % at 3.6 µM; Neuropeptide Y receptor type 2 (Homo sapiens), P49146; cells expressing NPY-Y2, potentiator/agonist read-out; AID 1359, 2008; hit rate 0.45% among 220,000; in the data active = activation above about 27%;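 note: cells stimulated with NPY near EC25 plus isoproterenol at EC100; 0% = vehicle plus submaximal agonist and 100% = vehicle plus saturating agonist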
# NPY-Y2 pot conf – NPY-Y2 potentiators or agonists, confirmation, cell-based | hit rate 20% among 450 | cell-based NPY-Y2 potentiator/agonist assay | activation, % at 3.6 µM | AID 1539, 2009 | shares compounds with NPY-Y2 PAM-ag; in the data active = activation above about 33%
# NPY-Y1 potentiator – NPY-Y1 potentiators or agonists, counter-screen for NPY-Y2 potentiator project, cell-based, fluorescence | shares compounds with NPY-Y2 PAM-ag | Y1 HEK293-CNG cells, membrane potential fluorescence | activation, % at 3.6 µM | hit rate 20% among 450 | AID 1651, 2009; in the data active = activation above about 45%;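 note: cells stimulated with submaximal NPY then isoproterenol with phosphodiesterase inhibitor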
# NPY-Y1 ag 2 – NPY-Y1 direct agonists, selectivity assay for NPY-Y2 potentiator project, cell-based, fluorescence; hit rate 37% among 450; shares compounds with NPY-Y2 PAM-ag; activation, % at 3.6 µM; HEK293 Y1-CNGC, membrane potential fluorescence, agonism;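 active = activation above the mean of DMSO-only control wells plus 3 SD, cut at about 18% in these data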;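 note: cells stimulated with 1 µM isoproterenol plus the PDE inhibitor Ro 20-1724; 0% = isoproterenol with DMSO and no NPY and 100% = 40 nM NPY; Y1 agonists lower the membrane potential dye signal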
# CNGC inhibitor – CNGC cAMP sensor activity inhibitors, counter-screen for NPY-Y2 potentiator project, cell-based, HEK293-CNG parental, membrane potential fluorescence; shares compounds with NPY-Y2 PAM-ag; isoproterenol cAMP; inhibition, % at 3.6 µM; hit rate 32% among 450; AID 1703, 2009;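 active = inhibition above the control-well mean plus 3 SD of those wells, cut at about 22% in these data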;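 note: 0% = DMSO with isoproterenol and 100% = DMSO without isoproterenol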
# NPY-Y2 ag 2 – NPY-Y2 direct agonists, counter-screen for NPY-Y2 potentiator project, cell-based, fluorescence; shares compounds with NPY-Y2 PAM-ag; HEK293 Y2/CNGC cells, membrane potential fluorescence, agonist mode; activation, % at 3.6 µM; hit rate 56% among 450;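 active = activation above the mean of solvent-only control wells plus 3 SD, cut at about 10% in these data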;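 note: cells stimulated by isoproterenol with no NPY added so direct agonism is tested; 0% = DMSO with isoproterenol alone and 100% = NPY at EC100 plus isoproterenol; agonism lowers probe fluorescence through less cAMP and CNG channel opening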
# * marks the source's active call; other numbers are inactive results; / = no result shown.
SMILES,NPY-Y1 antag,NPY-Y2 antag,NPY1 pot ag,NPY-Y2 PAM-ag,NPY-Y2 pot conf,NPY-Y1 potentiator,NPY-Y1 ag 2,CNGC inhibitor,NPY-Y2 ag 2
O=C(c1cc(COc2c(F)cccc2F)on1)N1CCC(c2ccncc2)CC1,-7,/,-11,36*,1,-38,-14,-7,4
Cc1ccc(N/N=C(\C#N)C(=O)c2ccsc2)cc1,/,/,8,-1,/,/,/,/,/
CC1=C/C(=N\OS(=O)(=O)c2ccccc2)C(C(C)C)=CC1=O,-6,7,30,31*,/,/,/,/,/
Cc1ccc(Cl)cc1N1CCN(Cc2nnnn2Cc2ccco2)CC1,13,9,-8,-5,/,/,/,/,/
O=C(CN1CCN(Cc2ccc(Cl)cc2)CC1)N/N=C/c1cccc(F)c1,/,/,16,99*,-6,-6,-14,3,1
O=c1[nH]c(/C=C\c2cccnc2)c([N+](=O)[O-])c(=O)[nH]1,-12,/,26,37*,25,37,39*,27*,31*
Oc1c(C2=NCCNC(C(F)(F)F)=C2)ccc2ccccc12,-12,/,35,31*,36*,50*,38*,32*,42*
CC(C)NC(=O)N(Cc1ccccc1)Cc1cccs1,/,/,9,-5,/,/,/,/,/
COc1ccccc1-c1ccc(SCc2ccc(F)cc2)nn1,10,/,-8,-11,/,/,/,/,/
O=C(CNCCC1=CCCCC1)Nc1ccc(N2CCCCCC2)cc1,-3,1,38,45*,39*,45*,37*,38*,46*
O=C(Nc1ccc(S(=O)(=O)Nc2ncccn2)cc1)c1ccc(Br)s1,0,1,12,28*,3,5,10,7,9
O=C(Nc1nc(-c2ccccc2)cs1)c1ccccc1NS(=O)(=O)c1ccc(F)cc1,12,0,6,46*,5,-8,-7,12,6
CCOC(=O)c1c(NC(=O)C(C)N2CCN(S(=O)(=O)c3cccs3)CC2)sc2c1CCC(C)C2 (stereo not given),3,2,-11,1,/,/,/,/,/
O=C(CCl)NC(=O)NC12CC3CC(CC(C3)C1)C2,-13,1,31,41*,28,49*,35*,10,27*
N#Cc1c(Cl)nsc1NN,1,/,22,31*,17,27,27*,15,30*
COc1ccc(CN2CCN(c3ccccn3)CC2)c(OC)c1,-4,7,-15,-23,/,/,/,/,/
O=[N+]([O-])c1cc(Cl)cc(/C=N/Nc2nc3ccccc3s2)c1O,-2,/,24,28*,60*,68*,69*,63*,66*
CCCCNS(=O)(=O)c1ccc(NC(=O)C(Sc2ccccc2)c2ccccc2)cc1 (stereo not given),-2,-4,17,29*,19,29,20*,25*,25*
COC(=O)c1sc(N2CCN(c3ccc(Cl)cc3)CC2)nc1N,-4,/,5,17,/,/,/,/,/
COc1ccc(/C=c2/sc3n(c2=O)C(c2ccccc2OC)C2=C(N=3)c3ccccc3CC2)cc1O (stereo not given),-9,1,21,36*,12,25,18*,16,9
CCc1ccc(N(CC(=O)Nc2nc3ccc(C)cc3s2)S(=O)(=O)c2c(C)noc2C)cc1,1,2,26,31*,28,30,45*,33*,49*
CCN(CC)CCCN(C(=O)c1ccco1)c1nc(-c2ccc(C)cc2)cs1,11,/,17,25*,64*,65*,45*,58*,62*
Cc1ccccc1C1CC(c2ccccc2)Nc2ncnn21 (stereo not given),6,4,-12,-6,/,/,/,/,/
CCCc1cc(C(=O)O)c2ccccc2n1,3,3,12,-7,/,/,/,/,/
COc1ccccc1NS(=O)(=O)c1cccc(-n2c(O)c(C=Nc3ccccc3C(=O)O)c3ccccc3c2=O)c1,/,/,32,45*,28,35,34*,16,30*
SMILES,NPY-Y1 antag,NPY-Y2 antag,NPY1 pot ag,NPY-Y2 PAM-ag,NPY-Y2 pot conf,NPY-Y1 potentiator,NPY-Y1 ag 2,CNGC inhibitor,NPY-Y2 ag 2
N#Cc1cc(S(=O)(=O)c2ccc(Cl)cc2)c(N)[nH]c1=O,5,/,-14,54*,0,-2,-4,3,10
CCOC(=O)Cn1c(-c2ccccc2)nc2ccccc2c1=O,5,6,5,-9,/,/,/,/,/
C[N+](C)(C)CCN1C(=O)CSC1=O,/,/,27,82*,-3,-1,-2,1,2
Cc1cc(Nc2ccccc2)nc(-c2ccccc2O)n1,-6,-5,1,34*,37*,43,29*,27*,37*
CC(C)(C)n1nnnc1C(c1ccccn1)N(Cc1ccccc1)Cc1ccc(Cl)cc1 (stereo not given),9,12,14,-5,/,/,/,/,/
O=C(NC1=NCCS1)c1cccc2ccccc12,1,/,-21,-12,/,/,/,/,/
O=C1COc2ccc(C(=O)COC(=O)c3cc(S(=O)(=O)NCc4ccccc4)ccc3O)cc2N1,/,/,12,98*,-8,-9,-16,2,5
CSc1ncccc1C(=O)Nc1ccc2nc(C)sc2c1,/,/,20,105*,-5,0,-2,1,-5
COC(=O)c1ccsc1NC(=O)C1=COCCO1,-9,0,-4,51*,-5,-3,-12,-9,-7
Cc1ccc(NC(=O)c2cc(-c3ccccc3)nn2-c2ccccc2)cc1,2,2,33,16,/,/,/,/,/
O=C(O)CC1(CC(=O)Nc2ccccc2N2CCOCC2)CCCC1,/,/,24,59*,-4,-8,-4,-5,-5
CCn1c2ccccc2c2cc(NC(=O)CSc3nnc(-c4ccccc4OC)n3N)ccc21,-10,-5,15,43*,11,15,19*,17,16*
COC(=O)C(CCSC)NC(=O)c1cc2c(n(-c3ccccc3)c1=O)CC(C)(C)CC2=O (stereo not given),0,2,4,4,/,/,/,/,/
CC(C)Cn1c(N)c(C(=O)COC(=O)CC23CC4CC(CC(C4)C2)C3)c(=O)n(C)c1=O,-3,2,21,38*,4,-10,-26,-1,2

# Screening data as filed in PubChem BioAssay.
